Compound activity: PubChem, Johns Hopkins Ion Channel Center
KCNK9 block – inhibitors of human KCNK9 two-pore domain potassium channel | Q9NPC2 | HEK293 KCNK9, FluxOR thallium flux fluorescence; active compounds read low | B-score at 10 µM | 310,000 compounds, 1.2% hits | AID 488922;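 active means ratio B-score over 3 SD below the library mean, with starting fluorescence within 5 SD of its mean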;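 further: negative B-score means less thallium flux so channel inhibition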
KCNQ1 pot – human KCNQ1 channel potentiation or activation. P51787. CHO-K1 KCNQ1, thallium flux FluxOR fluorescence; active compounds read high. B-score at 10 µM. 310,000 compounds, 0.35% hits;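 active means fluorescence ratio B-score, a plate-corrected score, at least three library SD, with initial intensity B-score within 5 SD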
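System: CHO-K1 cells stably expressing KCNQ1 / Medium: assay buffer for compound exposure, DMSO matched across wells / Reagent: thallium- and potassium-containing depolarizing buffer / Compound: one concentration, matched DMSO / Incubation: 20 min compound pretreatment at room temperature / Measured by: kinetic FluxOR fluorescence, 10 s baseline plus 110 s post-stimulus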
KCNQ1 inh – human KCNQ1 channel inhibition. CHO-K1 KCNQ1, FluxOR thallium flux fluorescence; active compounds read high. AID 2642. 310,000 compounds, 1.3% hits. B-score at 10 µM. P51787;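 active means compounds whose thallium flux B-score, printed positive for inhibition, exceeds three library SD while starting fluorescence stays within three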;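 further: channel opened by potassium depolarization with thallium stimulus after 20 min compound exposure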
Kir21 inh – Kir2.1 (mouse) channel inhibition; HEK293-Kir2.1, FluxOR thallium flux fluorescence; active compounds read low; B-score at 10 µM; 310,000 compounds, 0.85% hits; AID 1672;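 active means fluorescence ratio B-score at or below minus 3 SD of library scores, with starting-brightness B-score within 2 SD, cut at about -4.2 in these data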;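 further: channel flux triggered by added potassium and thallium sulfate stimulus; B-score of peak minus minimum fluorescence over baseline after thallium stimulus; more negative B-score means stronger Kir2.1 block with less thallium influx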
hERG rescue – compounds protecting human hERG from proarrhythmic drug block | Q12809 | CHO-hERG, FluxOR thallium flux, dofetilide IC70 present | activation (rescue from dofetilide block), less the hit threshold, % at 10 µM | 310,000 compounds, 0.51% hits;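 active means activation above the mean of controls blocked by dofetilide plus 5 SD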;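 further: thallium influx through hERG after potassium depolarization seen as dye fluorescence rise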
Target sequence (Q12809 whole entry, looked up): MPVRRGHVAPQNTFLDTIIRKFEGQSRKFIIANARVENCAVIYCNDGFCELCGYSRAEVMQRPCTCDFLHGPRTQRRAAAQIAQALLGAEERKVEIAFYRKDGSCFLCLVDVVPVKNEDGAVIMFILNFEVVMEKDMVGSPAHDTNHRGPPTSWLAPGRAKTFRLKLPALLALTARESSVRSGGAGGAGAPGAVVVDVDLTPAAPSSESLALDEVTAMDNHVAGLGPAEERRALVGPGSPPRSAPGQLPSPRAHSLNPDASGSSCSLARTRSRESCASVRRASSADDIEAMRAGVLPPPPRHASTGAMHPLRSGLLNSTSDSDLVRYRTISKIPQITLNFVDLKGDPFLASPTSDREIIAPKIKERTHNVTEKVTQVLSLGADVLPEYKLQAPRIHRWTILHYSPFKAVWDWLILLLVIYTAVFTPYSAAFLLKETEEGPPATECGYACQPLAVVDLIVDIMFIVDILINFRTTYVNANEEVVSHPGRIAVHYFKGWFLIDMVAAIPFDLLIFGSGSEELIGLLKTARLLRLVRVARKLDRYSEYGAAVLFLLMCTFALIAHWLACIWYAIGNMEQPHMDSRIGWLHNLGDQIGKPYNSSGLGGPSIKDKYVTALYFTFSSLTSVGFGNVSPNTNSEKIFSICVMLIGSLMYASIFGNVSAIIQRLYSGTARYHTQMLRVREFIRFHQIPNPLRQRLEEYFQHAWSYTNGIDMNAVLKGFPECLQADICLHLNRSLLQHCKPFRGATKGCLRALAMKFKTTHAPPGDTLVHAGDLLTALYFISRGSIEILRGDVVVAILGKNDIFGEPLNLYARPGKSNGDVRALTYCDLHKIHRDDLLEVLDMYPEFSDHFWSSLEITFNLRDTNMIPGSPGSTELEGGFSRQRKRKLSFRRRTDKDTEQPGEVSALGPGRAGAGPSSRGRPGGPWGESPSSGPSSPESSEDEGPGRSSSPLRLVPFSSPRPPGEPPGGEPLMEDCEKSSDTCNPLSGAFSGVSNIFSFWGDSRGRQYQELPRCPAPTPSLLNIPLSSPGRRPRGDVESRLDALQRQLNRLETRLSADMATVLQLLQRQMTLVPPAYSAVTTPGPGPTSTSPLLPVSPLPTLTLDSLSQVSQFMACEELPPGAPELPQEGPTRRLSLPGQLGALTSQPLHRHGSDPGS
KCNK3 block – human KCNK3 channel inhibition, primary screen; 340,000 compounds, 0.84% hits; O14649; B-score at 10 µM; CHO-KCNK3 thallium flux, FluxOR fluorescence; active compounds read low; AID 602410;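 active means B-score under library mean minus 4 SD, starting fluorescence ratio at most library mean plus 5 SD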;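 further: more negative B-score means stronger inhibition of thallium flux through KCNK3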
KCNQ1 block val – confirmation of human KCNQ1 potassium channel inhibitors; shares compounds with KCNQ1 inh; KCNQ1 cell line, FluxOR thallium flux fluorescence; inhibition, % at 10 µM; 1,600 compounds, 93% hits; AID 588353;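 active means primary screen active, with duplicate mean exceeding buffer control mean plus 3 SD of buffer wells, cut at about 28% in these data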;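 further: 0% = buffer control ratio and 100% = XE991 inhibitor control ratio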
CHO KCNQ1 ctr – KCNQ1 inhibitor counter-screen hit in parental CHO cells. shares compounds with KCNQ1 inh. parental CHO-K1, FluxOR thallium flux fluorescence ratio; active compounds read low; zero means no signal rise above baseline. fluorescence ratio (Tl flux) at 10 µM. 1,600 compounds, 21% hits. AID 588366;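 active means mean of duplicate thallium-flux fluorescence ratios in parental host cells more than 5 SD below the buffer control mean, cut at about 0.38 in these data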;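 further: ratio is peak minus minimum fluorescence divided by baseline fluorescence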
KCNQ1 APC inh – blocks human KCNQ1 current in automated patch clamp; shares compounds with KCNQ1 inh; KCNQ1-CHO cells; calls only at 10 µM; 490 compounds, 20% hits; AID 624120;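 active means KCNQ1 current drop exceeding 3 SD of negative control wells, seen in both duplicate runs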;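 further: steady state current during a 2 s step from -80 to +40 mV; negative values mean current inhibition and positive values mean potentiation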
KCNQ2 inh – rat KCNQ2 inhibition in KCNQ1 inhibitor specificity screen | KCNQ2 cells, FluxOR thallium flux fluorescence | 1,600 compounds, 71% hits | shares compounds with KCNQ1 inh | inhibition, % at 10 µM;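 active means mean percent inhibition of the KCNQ2 thallium signal more than 5 SD above the buffer-only control wells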;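 further: KCNQ2 expressed in CHO cells; 0% = buffer control wells and 100% = XE-991 inhibitor control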
KCNQ1 KCNE1 spec – human KCNQ1/KCNE1 inhibition in KCNQ1 specificity screen; shares compounds with KCNQ1 inh; KCNQ1/KCNE1 cells, FluxOR thallium flux fluorescence; inhibition, % at 10 µM; 1,600 compounds, 77% hits;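 active means mean percent inhibition of duplicate wells above the buffer-only control mean plus 3 SD of those controls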;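 further: 0% = buffer only wells and 100% = XE-991 inhibitor control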
KCNK9 inh conf – confirmation of human KCNK9 potassium channel inhibitors. shares compounds with KCNK9 block. HEK293 KCNK9 cells, FluxOR thallium flux fluorescence. inhibition, % at 10 µM. 4,900 compounds, 43% hits. AID 492992;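 active means thallium signal inhibited by more than 5 SD of the compound-free buffer control wells, on both duplicate plates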;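 further: 0% = assay buffer control wells without compound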
Kir2-1 spec – selectivity of KCNK9 modulators against mouse Kir2.1; AID 492993; inhibition, % at 10 µM; shares compounds with KCNK9 block; Kir2.1 cells, FluxOR thallium flux fluorescence; 4,900 compounds, 4% hits;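 active means thallium signal drop more than 5 SD beyond the mean of the no-compound control wells, seen in both duplicate plates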;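 further: signal is fluorescence rise after thallium addition divided by baseline fluorescence; plate controls were assay buffer only for no effect and full block by chlorpromazine control for full effect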
KCNK9 uninduced – second check of KCNK9 modulator effects in non-induced HEK293 cells; shares compounds with KCNK9 block; FluxOR thallium flux; inhibition, % at 10 µM; 4,900 compounds, 40% hits;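 active means thallium signal drop beyond 5 SD of the untreated control mean, on both duplicate plates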;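 further: plate controls were buffer only IC0 wells for no effect and SID17386958 at its maximal inhibitory level for full effect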
* marks the source's active call; other numbers are inactive results; i = inactive; / = not tested or not shown; + = active, no number. Most compounds without a hit are left out; they make up all but 3.7% or so of the library.

SMILES	KCNK9 block	KCNQ1 pot	KCNQ1 inh	Kir21 inh	hERG rescue	KCNK3 block	KCNQ1 block val	CHO KCNQ1 ctr	KCNQ1 APC inh	KCNQ2 inh	KCNQ1 KCNE1 spec	others
O=C(CSc1nc(-c2ccc(Cl)cc2)[nH]c(=O)n1)Nc1cccc(Cl)c1	i	i	7*	1.6	-7	i	116*	0.48	i	i	i	KCNK9 inh conf=i;Kir2-1 spec=i;KCNK9 uninduced=i
Cc1cccc(N2CCN(C(=O)COc3ccc4c(c3)CCC4)CC2)c1C	i	i	6*	-1.3	-10	i	102*	0.46	i	100%*	109%*	KCNK9 inh conf=i;Kir2-1 spec=i;KCNK9 uninduced=i
O=C(CNC(=O)c1cccs1)N/N=C/c1ccco1	i	i	i	-0.69	-6	i	/	/	/	/	/
CC1(C)Cc2c(C#N)c(N3CCN(C(=O)c4ccccc4)CC3)nc(Cc3ccccc3)c2CO1	i	i	10*	1.6	-9	i	106*	0.4	i	111%*	128%*	KCNK9 inh conf=i;Kir2-1 spec=i;KCNK9 uninduced=i
N#C/C(=C/c1ccc(N2CCOCC2)o1)c1ccc(Br)cc1	-12*	i	16*	0.05	-25	i	167*	0.26*	/	i	+	KCNK9 inh conf=71%*;Kir2-1 spec=36%*;KCNK9 uninduced=70%*
COc1ccc(NC(=O)c2cc(S(=O)(=O)N3CCOCC3)ccc2C)cc1S(=O)(=O)N1CCOCC1	/	/	/	/	/	i	/	/	/	/	/
COc1ccccc1-c1cnn2c(NCCc3ccccc3)cc(C)nc12	i	i	7*	-0.69	-9	i	66*	0.41	/	75%*	119%*
O=[N+]([O-])c1ccc(Sc2cccc[n+]2[O-])c2nonc12	-16*	i	18*	-6.3*	-52	-14*	140*	0.26*	/	i	+	KCNK9 inh conf=74%*;Kir2-1 spec=66%*;KCNK9 uninduced=78%*
CCOC(=O)c1ccc(NC(=O)c2cccc(S(=O)(=O)N3c4ccccc4CC3C)c2)s1 (centres undefined)	i	i	7*	-0.06	-11	i	89*	0.47	i	i	110%*
CC(C(=O)NC1CCCCC1)N1CCN(C)CC1 (centres undefined)	i	i	i	0.82	-10	i	/	/	/	/	/
CCN(CC)S(=O)(=O)c1ccc(C)c(NC(=S)NC2CCCCC2)c1	i	i	i	-0.16	-8	i	/	/	/	/	/	KCNK9 inh conf=i;Kir2-1 spec=i;KCNK9 uninduced=i
c1ccc(CCNc2ccnc3cc4ccccc4cc23)cc1	-7.3*	i	10*	-7.2*	-39	i	130*	0.38*	/	81%*	118%*
Cc1ccc(C(=O)NCCSc2ccc(Cl)cc2)cc1[N+](=O)[O-]	i	i	i	-3.5	-23	i	/	/	/	/	/	KCNK9 inh conf=i;Kir2-1 spec=i;KCNK9 uninduced=i
